Molecules are shown by their SMILES.

Data set [1] concerns the target T1, C-C chemokine receptor type 2 (Homo sapiens, UniProt P41597). Nature of the data set: Antagonist activity at human CCR2 expressed in CHO cells assessed as inhibition of MCP1-induced [35S]-GTPgammaS binding after 3 hrs. It is filed as functional, cell-based.
Target sequence in this assay (P41597 whole entry): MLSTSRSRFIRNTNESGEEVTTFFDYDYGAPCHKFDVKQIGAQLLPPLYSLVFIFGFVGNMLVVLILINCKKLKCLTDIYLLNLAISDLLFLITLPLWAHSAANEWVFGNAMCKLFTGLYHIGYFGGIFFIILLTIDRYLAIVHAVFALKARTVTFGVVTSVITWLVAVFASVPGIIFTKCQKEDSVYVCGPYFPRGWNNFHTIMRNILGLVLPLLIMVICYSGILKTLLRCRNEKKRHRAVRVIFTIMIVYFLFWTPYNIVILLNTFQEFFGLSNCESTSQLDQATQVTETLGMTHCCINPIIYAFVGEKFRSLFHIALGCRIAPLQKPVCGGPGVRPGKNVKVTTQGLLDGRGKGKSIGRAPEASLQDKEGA
The target of data set [2] is T1, C-C chemokine receptor type 2. Nature of the data set: Antagonist activity at CCR2 in human THP1 cells assessed as inhibition of CCL2-induced chemotaxis at 1 uM in presence of 0.1% human serum. It is filed as functional, cell-based. The settings on record: THP-1. In a few lines:
(§1)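 Boyden chamber (48-well) chemotaxis of THP-1 cells stimulated with CCL2. Foetal bovine serum or human serum was added to the assay buffer.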
Target sequence in this assay (P41597 whole entry, looked up): as the sequence (P41597 whole entry) above

For data set [3] the target is unchanged. Nature of the data set: Antagonist activity at CCR2 in human THP1 cells assessed as inhibition of CCL2-induced chemotaxis at 1 uM in presence of 1% human serum. The class given is functional, cell-based. The settings on record: THP-1. The gist of the method:
as §1
Target sequence in this assay (P41597 whole entry, looked up): as the sequence (P41597 whole entry) above

Data set [4] can be described thus: Lipophilicity, log D of the compound. It is filed as physicochemical. The settings on record: octanol/water.
Data set [5] can be described thus: Oral bioavailability in rat. The class given is ADME, organism-based. To be noted: in vivo.
A short description of data set [6]: Half life in iv dosed in rat. It is filed as ADME, organism-based. The settings on record: in vivo.
Data set [7] in a line: Half life in po dosed in rat. The settings on record: in vivo. It is filed as ADME, organism-based.
A short description of data set [8]: Clearance in rat. It is filed as ADME, organism-based. To be noted: in vivo.
Data set [9] is filed under the species Rattus norvegicus. Nature of the data set: Volume of distribution in rat. To be noted: in vivo. The class given is ADME, organism-based.
For data set [10], the target named is Voltage-gated inwardly rectifying potassium channel KCNH2 (Homo sapiens, UniProt Q12809). Nature of the data set: Binding affinity to human ERG by fluorescence-polarization binding assay.
In data set [11] the target is T2, Cytochrome P450 1A2 (Homo sapiens, UniProt P05177).
T2 sequence (P05177 whole entry): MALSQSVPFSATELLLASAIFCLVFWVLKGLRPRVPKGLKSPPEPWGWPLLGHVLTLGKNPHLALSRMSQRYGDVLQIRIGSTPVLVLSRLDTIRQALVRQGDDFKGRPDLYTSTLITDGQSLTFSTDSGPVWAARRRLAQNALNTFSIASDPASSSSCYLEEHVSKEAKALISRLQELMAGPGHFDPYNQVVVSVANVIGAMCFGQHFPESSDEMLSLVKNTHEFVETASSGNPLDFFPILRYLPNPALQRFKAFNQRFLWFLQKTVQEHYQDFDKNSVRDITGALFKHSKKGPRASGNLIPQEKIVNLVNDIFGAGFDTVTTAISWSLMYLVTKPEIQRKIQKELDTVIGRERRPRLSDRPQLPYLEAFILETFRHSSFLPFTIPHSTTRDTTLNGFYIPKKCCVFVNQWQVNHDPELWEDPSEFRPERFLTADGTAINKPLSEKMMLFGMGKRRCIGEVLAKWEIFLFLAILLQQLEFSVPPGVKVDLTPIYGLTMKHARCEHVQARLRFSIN
Nature of the data set: Inhibition of CYP1A2. The class given is ADME.

In data set [12] the target is Cytochrome P450 2C19 (Homo sapiens, UniProt P33261). Nature of the data set: Inhibition of CYP2C19. It is filed as ADME.
For data set [13], the target named is Cytochrome P450 2C9 (Homo sapiens, UniProt P11712). Kind of data set: Inhibition of CYP2C9. It is filed as ADME.
Data set [14] addresses Cytochrome P450 2D6 (Homo sapiens, UniProt P10635). Kind of data set: Inhibition of CYP2D6. It is filed as ADME.
Data set [15] concerns the target Cytochrome P450 3A4 (Homo sapiens, UniProt P08684). Kind of data set: Inhibition of CYP3A4. It is filed as ADME.
Data set [16] addresses T3, C-C chemokine receptor type 4 (Homo sapiens, UniProt P51679).
T3 sequence (P51679 whole entry): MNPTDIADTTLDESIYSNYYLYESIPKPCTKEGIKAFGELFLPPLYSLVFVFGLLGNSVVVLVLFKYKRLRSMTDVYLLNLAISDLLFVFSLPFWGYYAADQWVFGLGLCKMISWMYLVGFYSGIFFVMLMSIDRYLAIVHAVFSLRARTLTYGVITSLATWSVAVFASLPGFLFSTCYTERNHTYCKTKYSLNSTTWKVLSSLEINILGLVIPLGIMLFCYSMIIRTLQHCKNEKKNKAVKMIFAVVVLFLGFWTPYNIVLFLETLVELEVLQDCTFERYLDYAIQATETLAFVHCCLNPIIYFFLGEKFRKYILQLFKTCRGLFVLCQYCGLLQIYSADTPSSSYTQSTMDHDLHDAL
Nature of the data set: Antagonist activity at CCR4. The class given is functional.

Data set [17] deals with C-C chemokine receptor type 5 (Homo sapiens, UniProt P51681). Nature of the data set: Antagonist activity at CCR5. It is filed as functional.
The target of data set [18] is T1, C-C chemokine receptor type 2. Kind of data set: Inhibition of CCR2-mediated chemotaxis in human THP1 cells assessed as half life of reversibility at 10 uM after assay buffer exchange. The class given is cell-based. The settings on record: THP-1. In a few lines: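 THP-1 cells were preincubated with compound at 10 µM for 30 min. The assay buffer was then exchanged and CCL2-driven chemotaxis was stimulated periodically to generate a reversibility curve. The half-life of reversibility was taken from this curve.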
Target sequence in this assay (P41597 whole entry, looked up): as the sequence (P41597 whole entry) above

For data set [19], the target named is T4, Albumin (Homo sapiens, UniProt P02768). Nature of the data set: Binding affinity to immobilised human serum albumin by chromatographic analysis. It is filed as ADME. To be noted: isolated protein.
For data set [20], the target named is T4, Albumin. Kind of data set: Binding affinity to immobilised human serum albumin by ultrafiltration and biacore method. To be noted: isolated protein. The class given is ADME.

T4 sequence (P02768 whole entry): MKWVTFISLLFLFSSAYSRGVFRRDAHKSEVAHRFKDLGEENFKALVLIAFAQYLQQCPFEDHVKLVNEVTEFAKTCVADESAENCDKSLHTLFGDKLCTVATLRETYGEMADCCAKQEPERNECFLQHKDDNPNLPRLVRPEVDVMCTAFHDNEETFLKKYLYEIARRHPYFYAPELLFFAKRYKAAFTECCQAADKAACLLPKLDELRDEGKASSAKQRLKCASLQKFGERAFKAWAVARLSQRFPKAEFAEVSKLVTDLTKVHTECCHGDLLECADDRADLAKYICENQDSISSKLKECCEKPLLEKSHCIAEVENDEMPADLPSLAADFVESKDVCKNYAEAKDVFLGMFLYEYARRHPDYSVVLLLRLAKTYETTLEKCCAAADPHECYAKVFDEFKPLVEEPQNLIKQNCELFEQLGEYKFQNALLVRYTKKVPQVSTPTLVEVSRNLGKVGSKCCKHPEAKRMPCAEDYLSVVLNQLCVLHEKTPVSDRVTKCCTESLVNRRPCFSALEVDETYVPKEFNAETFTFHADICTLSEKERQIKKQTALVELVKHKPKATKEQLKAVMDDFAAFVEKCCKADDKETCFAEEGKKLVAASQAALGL
Sequence of Cytochrome P450 3A4 (P08684 whole entry): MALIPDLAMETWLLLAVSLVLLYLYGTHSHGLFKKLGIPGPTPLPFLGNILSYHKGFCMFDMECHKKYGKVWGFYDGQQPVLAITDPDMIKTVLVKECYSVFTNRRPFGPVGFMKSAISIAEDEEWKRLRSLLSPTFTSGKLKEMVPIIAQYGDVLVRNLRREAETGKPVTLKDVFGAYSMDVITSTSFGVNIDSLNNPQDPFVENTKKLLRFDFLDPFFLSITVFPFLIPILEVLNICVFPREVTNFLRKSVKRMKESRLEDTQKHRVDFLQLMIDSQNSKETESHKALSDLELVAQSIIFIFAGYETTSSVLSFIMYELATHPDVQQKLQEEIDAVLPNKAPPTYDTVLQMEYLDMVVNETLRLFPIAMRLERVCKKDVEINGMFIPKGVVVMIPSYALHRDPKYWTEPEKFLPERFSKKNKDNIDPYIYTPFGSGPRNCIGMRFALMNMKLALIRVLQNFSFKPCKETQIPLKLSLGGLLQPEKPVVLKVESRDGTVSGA
Sequence of Cytochrome P450 2C9 (P11712 whole entry): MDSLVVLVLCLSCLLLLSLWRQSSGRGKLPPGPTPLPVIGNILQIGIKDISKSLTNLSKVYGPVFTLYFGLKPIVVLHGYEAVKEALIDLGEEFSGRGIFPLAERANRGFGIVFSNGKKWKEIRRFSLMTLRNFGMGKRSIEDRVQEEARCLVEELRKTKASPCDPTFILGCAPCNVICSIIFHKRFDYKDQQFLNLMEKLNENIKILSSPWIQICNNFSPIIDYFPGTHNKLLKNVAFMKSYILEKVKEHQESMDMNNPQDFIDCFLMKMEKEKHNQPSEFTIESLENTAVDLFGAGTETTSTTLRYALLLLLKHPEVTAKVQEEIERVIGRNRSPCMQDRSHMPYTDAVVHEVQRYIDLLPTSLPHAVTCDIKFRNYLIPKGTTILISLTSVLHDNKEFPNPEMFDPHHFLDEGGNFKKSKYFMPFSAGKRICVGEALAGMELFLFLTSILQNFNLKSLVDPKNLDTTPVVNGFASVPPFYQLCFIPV
Sequence of C-C chemokine receptor type 5 (P51681 whole entry): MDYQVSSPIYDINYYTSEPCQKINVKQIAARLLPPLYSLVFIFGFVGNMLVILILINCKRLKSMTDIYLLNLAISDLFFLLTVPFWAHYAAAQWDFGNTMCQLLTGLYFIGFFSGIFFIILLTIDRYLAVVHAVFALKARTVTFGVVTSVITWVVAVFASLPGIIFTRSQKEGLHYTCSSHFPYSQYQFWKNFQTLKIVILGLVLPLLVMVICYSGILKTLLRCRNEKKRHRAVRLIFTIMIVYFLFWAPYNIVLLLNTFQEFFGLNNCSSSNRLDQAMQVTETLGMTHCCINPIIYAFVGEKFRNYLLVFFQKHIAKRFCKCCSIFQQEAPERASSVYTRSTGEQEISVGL
Sequence of Voltage-gated inwardly rectifying potassium channel KCNH2 (Q12809 whole entry): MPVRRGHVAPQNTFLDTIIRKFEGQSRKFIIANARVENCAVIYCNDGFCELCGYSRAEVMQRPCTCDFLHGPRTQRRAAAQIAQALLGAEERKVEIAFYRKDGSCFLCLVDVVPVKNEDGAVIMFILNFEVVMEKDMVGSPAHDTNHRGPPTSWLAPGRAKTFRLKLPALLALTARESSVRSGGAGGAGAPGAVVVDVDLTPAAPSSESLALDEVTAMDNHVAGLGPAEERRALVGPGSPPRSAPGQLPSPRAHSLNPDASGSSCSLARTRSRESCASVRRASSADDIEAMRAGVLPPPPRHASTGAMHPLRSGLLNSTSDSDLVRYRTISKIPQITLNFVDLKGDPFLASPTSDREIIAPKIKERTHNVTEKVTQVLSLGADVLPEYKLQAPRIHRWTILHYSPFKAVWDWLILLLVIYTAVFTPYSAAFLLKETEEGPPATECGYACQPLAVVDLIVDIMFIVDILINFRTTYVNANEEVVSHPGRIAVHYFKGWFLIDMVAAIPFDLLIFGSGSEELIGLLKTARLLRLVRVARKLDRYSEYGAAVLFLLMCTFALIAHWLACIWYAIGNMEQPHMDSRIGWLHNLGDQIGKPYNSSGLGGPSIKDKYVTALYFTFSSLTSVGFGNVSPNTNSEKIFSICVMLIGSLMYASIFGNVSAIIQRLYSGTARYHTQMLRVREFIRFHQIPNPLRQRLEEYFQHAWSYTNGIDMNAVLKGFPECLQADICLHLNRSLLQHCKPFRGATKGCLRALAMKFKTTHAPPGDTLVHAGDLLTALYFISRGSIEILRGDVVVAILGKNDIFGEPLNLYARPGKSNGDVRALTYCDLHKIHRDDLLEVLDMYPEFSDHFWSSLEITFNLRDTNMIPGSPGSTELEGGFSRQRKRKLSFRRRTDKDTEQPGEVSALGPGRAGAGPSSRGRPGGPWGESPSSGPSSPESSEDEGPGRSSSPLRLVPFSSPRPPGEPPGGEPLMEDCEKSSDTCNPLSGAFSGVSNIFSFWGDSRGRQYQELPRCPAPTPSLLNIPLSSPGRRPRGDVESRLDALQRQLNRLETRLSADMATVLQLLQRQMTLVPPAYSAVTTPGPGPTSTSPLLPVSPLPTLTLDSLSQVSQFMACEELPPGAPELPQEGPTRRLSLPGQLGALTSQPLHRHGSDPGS
Sequence of Cytochrome P450 2C19 (P33261 whole entry): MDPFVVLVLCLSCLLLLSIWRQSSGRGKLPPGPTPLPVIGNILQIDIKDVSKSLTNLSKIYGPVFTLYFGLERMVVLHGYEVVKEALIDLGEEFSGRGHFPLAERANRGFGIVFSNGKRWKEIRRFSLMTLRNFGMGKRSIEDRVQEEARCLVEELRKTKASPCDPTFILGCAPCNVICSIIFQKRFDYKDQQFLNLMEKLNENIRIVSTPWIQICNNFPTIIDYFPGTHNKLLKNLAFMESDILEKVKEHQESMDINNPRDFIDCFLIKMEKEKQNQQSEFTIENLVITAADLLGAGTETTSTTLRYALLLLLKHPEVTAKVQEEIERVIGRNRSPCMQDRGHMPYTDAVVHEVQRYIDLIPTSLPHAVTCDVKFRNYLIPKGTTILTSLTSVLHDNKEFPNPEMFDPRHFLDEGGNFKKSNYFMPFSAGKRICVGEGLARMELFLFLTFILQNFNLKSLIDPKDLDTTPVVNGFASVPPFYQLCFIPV
Sequence of Cytochrome P450 2D6 (P10635 whole entry): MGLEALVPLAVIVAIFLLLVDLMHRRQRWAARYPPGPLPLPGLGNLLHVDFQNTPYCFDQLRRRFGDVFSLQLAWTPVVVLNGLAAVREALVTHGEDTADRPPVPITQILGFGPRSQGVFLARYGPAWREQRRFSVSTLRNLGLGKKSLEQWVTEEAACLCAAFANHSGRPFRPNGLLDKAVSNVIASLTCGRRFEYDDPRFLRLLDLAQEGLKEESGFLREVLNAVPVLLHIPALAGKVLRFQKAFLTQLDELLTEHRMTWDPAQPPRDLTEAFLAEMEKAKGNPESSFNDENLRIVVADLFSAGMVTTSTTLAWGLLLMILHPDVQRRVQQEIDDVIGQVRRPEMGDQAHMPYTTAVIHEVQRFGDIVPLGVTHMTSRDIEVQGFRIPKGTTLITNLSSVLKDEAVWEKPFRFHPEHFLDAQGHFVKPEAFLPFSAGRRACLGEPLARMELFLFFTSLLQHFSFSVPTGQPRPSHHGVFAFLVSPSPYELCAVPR

For `O=C(O)c1ccccc1Oc1ncc(Cl)cc1NS(=O)(=O)c1ccc(Cl)c(Cl)c1`, the Ki was 0.00126 µM in data set [1] and 0.794 µM in data set [16]. Further, the inhibition was 67% in data set [2] and 37% in data set [3]. The molecule further registered a logD in data set [4] of 0.8. In addition, in [5], the bioavailability is 97%. Besides, the half-life in data set [6] and in [7] was 4.5 h in each case. Further, in data set [8], the clearance came out at 0.71 mL/min/kg. This molecule also yielded a volume of distribution (Vd) in [9] of 0.12 L/kg. Further, the IC50 is over 31.6 µM in data set [10]; 39.8 µM in data set [11]; 39.8 µM in data set [12]; 21.4 µM in data set [13]; 100 µM in [14]; 100 µM in data set [15]. Half-maximal inhibition in data set [17] (IC50) was put at 0.251 µM. The T1/2 in data set [18] was 4.67 h.

In the case of `O=S(=O)(Nc1cc(Cl)cnc1Oc1cccnc1)c1ccc(Cl)c(Cl)c1`, the Ki in data set [1] was 0.02 µM. Moreover, the inhibition in [2] was 36%; in data set [3], 5.4%. The logD in [4] is 2.32. Also, the figures for the Activity in data set [19] and in data set [20] were over 98% and over 99.5%, respectively.

The values are drawn from ChEMBL document CHEMBL1177762, “Identification of a sulfonamide series of CCR2 antagonists” (Bioorg Med Chem Lett, 2010).
